Experimental data from ChEMBL document CHEMBL3286203, “Reactive oxygen species (ROS) inducible DNA cross-linking agents and their effect on cancer cells and normal lymphocytes” (J Med Chem, 2014).

What was measured:
[1] = Drug level in deuterated phosphate buffer treated with 40 mM N,N-Bis(2-chloroethyl)-4-(4,4,5,5-tetramethyl-1,3,2-dioxaborolan-2-yl)aniline after 24 hrs by 1H-NMR analysis; format: physicochemical
Summary of the method: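 1H NMR of the boronate mustard (40 mM) held 24 h in deuterated potassium phosphate buffer (4.0 mM) with no H2O2. Solvent was 1.0 M deuterated potassium phosphate buffer/DMSO-d6/D2O = 2:450:48.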

[2] = Induction of [32P]-labeled 49-mer oligonucleotide duplex DNA 12 with GNC sequence at terminus (unknown origin) interstrand cross-linking at 50 uM after 16 hrs by PAGE in presence of H2O2
Summary of the method: (§1)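 32P-labelled 12a (1.0 μM) annealed with 1.5 equiv of 12b in 10 mM potassium phosphate pH 7 / 100 mM NaCl (65 °C for 3 min, then slow cooling). Duplex incubated with compound (final 1 μM–5 mM), with or without H2O2, in NaCl and potassium phosphate pH 8 at room temperature for 16 h. Quenched in formamide; 20% denaturing PAGE.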

[3] = Ratio of induction of [32P]-labeled 49-mer oligonucleotide duplex DNA 12 with GNC sequence at terminus (unknown origin) interstrand cross-linking in presence of H2O2 to induction of [32P]-labeled 49-mer oligonucleotide duplex DNA 12 with GNC sequence at terminus (unknown origin) in absence of H2O2; summary of the method: as §1
[4] = Induction of [32P]-labeled 49-mer oligonucleotide duplex DNA 12 with GNC sequence at terminus (unknown origin) interstrand cross-linking at 1 mM after 16 hrs by PAGE; summary of the method: as §1

SMILES	Drug metabolism [1]	Activity [2] [%]	Ratio [3]	Activity [4] [%]
CC(C)(O)C(C)(C)O	metabolite_detected	–	–	–
CC1(C)OB(c2ccc(N(CCOS(C)(=O)=O)CCOS(C)(=O)=O)cc2)OC1(C)C	–	3	3	22
